bovine MsrA act = bovine MsrA enzyme activators, primary screen, biochemical, absorbance, HTS; hit rate 0.3% among 360,000; activation, % at 10.6 µM; AID 602163, 2012; Methionine sulfoxide reductase A (Bos taurus); purified bovine MsrA, absorbance read-out; in the data active = activation above about 7.5%;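 note: 0% = vehicle and 100% = reference activator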
HTR2A ag = mouse Htr2a agonists via beta-arrestin recruitment, primary screen, cell-based, luminescence; activation, % at 7.6 µM; 5-hydroxytryptamine receptor 2A (Mus musculus), P35363; hit rate 0.66% among 360,000; AID 624169, 2012; CHO-K1 mHTR2A beta-arrestin complementation; percent of 30 µM serotonin response;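 active = activation above a run cutoff, the mean activation of all tested compounds plus 3 SD, cut at about 14% in these data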;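 note: 0% = plate median of compound wells and 100% = 30 µM serotonin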
AHR activator = AHR activators, primary screen, cell-based, luminescence, luciferase reporter, human | Aryl hydrocarbon receptor (Homo sapiens), P35869 | AHR-responsive luciferase reporter cells | activation, % at 5 µM | hit rate 2.5% among 320,000; in the data active = activation above about 47%;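 note: 0% = vehicle wells and 100% = reference agonist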
TbMetRS inhib = T. brucei MetRS inhibitors, primary screen, biochemical, luminescence; hit rate 0.4% among 360,000; AID 624268, 2012; purified T. brucei MetRS, ATP depletion, Kinase-Glo luminescence; inhibition, % at 11.9 µM;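 active = inhibition above a per-plate cutoff of the control wells' mean inhibition plus 3 SD, cut at about 5.5% in these data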;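 note: 0% = DMSO wells median and 100% = median of wells with control inhibitor compound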
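Material: parasite MetRS enzyme / Replication: singlicate, one well per compound / Signal: luminescence of leftover ATP / Schedule: 2 h aminoacylation at 25 °C after 15 min preincubation / Medium: HEPES-MgCl2-KCl buffer plus DTT, spermine, BSA, pyrophosphatase / Doses: 11.9 µM single point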
MsrA inh = bovine MsrA enzyme inhibitors, primary screen, biochemical, absorbance, HTS. purified bovine MsrA, absorbance read-out. Methionine sulfoxide reductase A (Bos taurus). AID 651718, 2012. inhibition, % at 15.5 µM. hit rate 0.75% among 360,000; in the data active = inhibition above about 4.5%;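 note: 0% = vehicle wells with enzyme and 100% = reference inhibitor wells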
AI-2 QS modul = Vibrio harveyi AI-2 quorum sensing modulators, primary screen, JMH597 strain, luminescence/OD600 ratio. Vibrio harveyi JMH597 AI-2 luminescence/OD600 ratio, 9 h; stronger effect = lower value; strain lacks LuxN and CqsS sensors; 0 = neutral-control median. activity change, % at 7.5 µM. hit rate 0.4% among 300,000. AID 2094, 2009; in the data active = activity change below about -75%, passing the limit was not always enough; inconclusive = no clear call, values can overlap the other calls;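 note: luminescence divided by OD600 gain over 9 h not by final OD600 alone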
JMH597 growth = Vibrio harveyi growth inhibition, confirmation, counter-screen for AI-2 quorum sensing project, JMH597 strain, OD600 absorbance | 9 h; lacks LuxN and CqsS sensors | growth inhibition, % at 7.5 µM | hit rate 1% among 750 | shares compounds with AI-2 QS modul;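 active = every replicate shows growth inhibition above 50%; inconclusive = at least half, but not all, replicates pass that cutoff; inactive = fewer than half of replicates pass it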
BB721 lum counter = luminescence inhibition in constitutive-on V. harveyi, confirmation, counter-screen for LuxS inhibitor project, strain BB721, luminescence readout | shares compounds with AI-2 QS modul | Vibrio harveyi BB721 luminescence, 9 h | inhibition, % at 7.5 µM | hit rate 95% among 750 | AID 2727, 2010;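 active = inhibition above about 80% in every replicate, not just on average, limit read from the data; inconclusive = at least half of replicates past the limit, but not all; inactive = fewer than half of replicates past the limit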
BB721 growth = growth inhibition of V. harveyi BB721, confirmation, cytotoxicity control for AI-2 quorum sensing inhibitors, strain BB721, absorbance OD600 | shares compounds with AI-2 QS modul | Vibrio harveyi BB721 growth, 9 h | growth inhibition, % at 7.5 µM | hit rate 3% among 750;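 active = every replicate shows growth inhibition above 50%; inconclusive = at least half but not all replicates above 50% inhibition; inactive = under half of replicates above 50% inhibition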
AI-2 QS JMH597 = Vibrio harveyi AI-2 signaling luminescence modulation – JMH597 strain, confirmation; shares compounds with AI-2 QS modul; Vibrio harveyi JMH597 AI-2 quorum sensing luminescence, 9 h; luxN and CqsS knockout, AI-2 only; inhibition, % at 7.5 µM; hit rate 97% among 750;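 active = every replicate shows more than 75% inhibition of signal versus neutral control wells; inconclusive = half to three quarters of replicates exceed 75% inhibition; inactive = fewer than half of replicates exceed 75% inhibition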
AHR act cf = AHR activators, confirmation, cell-based, luminescence, luciferase reporter, human | hit rate 87% among 2,300 | AID 2845, 2010 | shares compounds with AHR activator | activation, % at 9 µM | human cells, AHR-responsive luciferase reporter; in the data active = activation above about 49%;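 note: HepG2 hepatoma cells carrying a DRE-driven firefly luciferase reporter; 0% = vehicle wells and 100% = reference agonist wells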
PXR counter = human PXR activators, counter-screen for AHR activator project, cell-based, luciferase luminescence; AID 434939, 2010; activation, % at 11.6 µM; hit rate 88% among 2,300; cell-based PXR reporter; shares compounds with AHR activator; in the data active = activation above about 11%;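 note: human hepatoma DPX-2 cells expressing full-length human PXR; 0% = DMSO and 100% = reference agonist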
Target sequence (O75469 whole entry, looked up): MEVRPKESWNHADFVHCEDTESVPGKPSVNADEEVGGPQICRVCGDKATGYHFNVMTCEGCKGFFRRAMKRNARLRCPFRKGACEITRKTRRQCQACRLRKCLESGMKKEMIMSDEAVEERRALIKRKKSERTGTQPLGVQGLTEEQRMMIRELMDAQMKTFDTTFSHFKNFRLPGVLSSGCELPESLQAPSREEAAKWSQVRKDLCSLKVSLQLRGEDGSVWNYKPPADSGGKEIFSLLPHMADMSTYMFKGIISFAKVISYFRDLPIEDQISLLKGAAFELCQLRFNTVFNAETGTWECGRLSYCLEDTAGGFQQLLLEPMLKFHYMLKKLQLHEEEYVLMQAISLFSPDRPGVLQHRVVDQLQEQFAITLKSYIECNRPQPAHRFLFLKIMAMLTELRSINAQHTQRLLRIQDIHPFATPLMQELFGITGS
MsrA act confirm = bovine MsrA activators, retest, confirmation, biochemical, absorbance, HTS. shares compounds with bovine MsrA act. purified bovine MsrA, absorbance read-out. activation, % at 10.6 µM. hit rate 12% among 1,000. AID 602270, 2012; in the data active = activation above about 4%;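 note: enzyme coupled to thioredoxin and thioredoxin reductase with NADPH; 0% = vehicle wells and 100% = reference activator wells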
The depositor's hits bear a star; ? = inconclusive; / = not tested or not shown. Shown are actives, neighbours in structure and some others; about 4.4% of the full set was active somewhere.

SMILES | bovine MsrA act | HTR2A ag | AHR activator | TbMetRS inhib | MsrA inh | AI-2 QS modul | others
O=c1[nH]sc2cc(F)ccc12 | 12* | 4 | / | -1 | 0 | -14 | MsrA act confirm=10*
COc1ccc2c(c1)/C(=C/c1cnc[nH]1)C(=O)N2 | -7 | 2 | 248* | -1 | 3 | 16 | AHR act cf=49*;PXR counter=15*
CCN(CC)C(=O)c1ccc(NC(=O)Cn2nc(C)c3ccccc3c2=O)cc1 | -3 | -1 | 0 | -1 | 1 | -88* | JMH597 growth=-3;BB721 lum counter=94*;BB721 growth=-11;AI-2 QS JMH597=96*
Cn1cnc([N+](=O)[O-])c1Sc1ccc([N+](=O)[O-])cc1 | -2 | 1 | 1 | -1 | 3 | -60
COc1ccc(-n2c(/C=C3\C(=O)Nc4ccccc43)nc3ccccc3c2=O)cc1 | -4 | -2 | 3 | 0 | -1 | 25
CC1CCCC(C)N1/N=C/c1c[nH]c2ccc(Br)cc12 (centres undefined) | 1 | 0 | 89* | 0 | -1 | -1 | AHR act cf=83*;PXR counter=60*
CN1CCCN(C(=O)COc2ccc(F)cc2F)CC1 | -6 | -7 | 0 | 0 | 0 | 16
Cc1ccccc1C(=O)N1CC1C (centres undefined) | -2 | 1 | / | 0 | 0 | /
C/C=C(\C)C(=O)N[C@@H](c1ccccc1)[C@@H](O)C(=O)O[C@H]1C[C@@]2(O)[C@@H](OC(=O)c3ccccc3)C3[C@](C)(C(=O)[C@H](OC(C)=O)C(=C1C)C2(C)C)[C@H](O)C[C@H]1OC[C@@]31OC(C)=O (some centres undefined) | 10* | -4 | 0 | 0 | 0 | -6 | MsrA act confirm=-1
COc1ccc(N=Nc2c(O)[nH]c(=S)[nH]c2=O)cc1 | -4 | -1 | -5 | -1 | 0 | 51
Cc1ccc(O)c(CN2CCN(c3ccccc3)CC2)c1 | 0 | -4 | 2 | 0 | 0 | -79* | JMH597 growth=8;BB721 lum counter=85*;BB721 growth=-19;AI-2 QS JMH597=91*
NN=C(N)N | -4 | -1 | 53* | -1 | -1 | /
COc1ccccc1-n1c(CNCC2CCCO2)nc2ccccc2c1=O (centres undefined) | -4 | 5 | 81* | 0 | 2 | 4 | AHR act cf=48*;PXR counter=37*
Cc1cccc(N2CCc3c2nc2ccccc2c3N)c1 | -5 | 1 | 83* | -1 | 2 | 21 | AHR act cf=86*;PXR counter=55*
COc1ccc2oc3c(c2c1)NC(=O)CN=C3c1ccccc1 | -1 | 2 | 13 | 1 | 2 | 7
O=C1C2CC=CCC2C(=O)N1SC(Cl)(Cl)Cl (centres undefined) | / | / | / | / | 0 | /
CC(C)=CCOc1c2occc2cc2ccc(=O)oc12 | -1 | -2 | 114* | 0 | 1 | 11 | AHR act cf=86*;PXR counter=78*
NC(=O)Nc1ccc(C(=O)OCC(=O)Nc2ccc(Cl)cc2C(=O)c2ccccc2)cc1 | -4 | 2 | 93* | 0 | -1 | 41 | AHR act cf=5;PXR counter=14*
CN1CCC(O)(c2ccc(Cl)cc2)C(C(=O)c2ccc(Cl)cc2)C1 (centres undefined) | -4 | -2 | -2 | 0 | 2 | 17
CC(C)N=C(NC(C)C)N1CC1 | 0 | -6 | / | 0 | -2 | /
O=C(CCc1ccccc1)N1Cc2cc(N3CCOCC3)ccc2-n2nncc2C1 | -9 | 0 | / | -1 | 1 | /
CCCCn1c(NC(=O)c2ccc(Br)o2)c(C(=O)OCC)c2nc3ccccc3nc21 | -4 | -6 | 19 | 3 | 2 | 14
CN1CCc2nc3sc(C(=O)NC4CC4)c(N)c3cc2C1 | -4 | -5 | 55* | 0 | 0 | 11
CN1CCc2nc(SCC(=O)OC(C)(C)C)c(C#N)cc2C1 | -1 | -3 | 6 | 0 | 1 | -1
CCc1nn(CC(=O)N2CCC3(CC2)OCCO3)c(=O)c2cc3ccccc3n12 | -2 | 4 | 1 | -1 | 0 | 17
SMILES | bovine MsrA act | HTR2A ag | AHR activator | TbMetRS inhib | MsrA inh | AI-2 QS modul | others
COc1ccc(CC(C)Nc2cccc(F)c2)cc1 (centres undefined) | -3 | -3 | -2 | -1 | 1 | 16
O=C(c1cc2cc(Br)ccc2[nH]1)N1CCC2(CC1)OCCO2 | -2 | -7 | 41 | -1 | 1 | ? | JMH597 growth=-4;BB721 lum counter=94*;BB721 growth=-1;AI-2 QS JMH597=96*
O=C1CN=C(c2ccc(Cl)cc2)c2oc3ccccc3c2N1 | -4 | 1 | 104* | -1 | 0 | 9 | AHR act cf=119*;PXR counter=31*
COC(=O)C1=C(c2ccc3ccccc3c2)C[C@@H]2CC[C@H]1N2C(=O)NC(C)C | -5 | -9 | 0 | 0 | -1 | /
O=C(COc1ccccc1)c1cn(Cc2ccccc2)c2ccccc12 | -10 | -4 | 84* | -1 | 1 | -2 | AHR act cf=66*;PXR counter=103*
Cc1cc(N2CCNC[C@H]2C)ccc1N1CC[C@@H](O)C1 | / | / | / | / | 1 | /
Cc1cccc(-n2c(O)c(/C=C3/C(c4ccccc4)=Nc4ccccc43)c(=O)[nH]c2=O)c1 | -2 | -1 | 76* | 1 | 0 | 56
OCC[n+]1c2ccccc2nc2ccc(N3CCOCC3)cc21 | 21* | -7 | 3 | -1 | 5.8* | 54 | MsrA act confirm=10*

Source: PubChem (several laboratories)
